Data as given in paper PMC3672992 (Therapeutic drug monitoring, 2008).
Like-named read-outs stand apart in the source and are kept apart here.

Legend:
[1] = without ritonavir boosting, cited from earlier work
[2] = cited from earlier work
[3] = Steady-state plasma pharmacokinetics of total lopinavir; assay type: in vivo, human; conditions: for Total lopinavir Ctrough / Total lopinavir tmax: steady-state, median (IQR)
[4] = Steady-state pharmacokinetics of unbound lopinavir; assay type: in vivo, human
[5] = mild hepatic impairment group; cited from earlier work
[6] = Steady-state plasma pharmacokinetics of total ritonavir; assay type: in vivo, human
In short: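 HIV-infected Caucasian adults took protease-inhibitor combination capsules at 400/100 mg twice daily (266/66 mg if under 50 kg) with standardized meals. After at least 2 wk of dosing, blood was drawn predose and 1, 2, 3, 4, 6, 8 and 12 h after the morning dose. EDTA plasma (600g, 10 min) was stored at −80°C and assayed by HPLC-UV (linear 100–16,000 ng/mL). Ctrough is the predose, noncompartmental value.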

[7] = patients with significant liver fibrosis; cited from earlier work
[8] = Group III HIV+/HCV+ with cirrhosis, n=9
[9] = Group I HIV+/HCV−, n=12, median (IQR)
[10] = Group II HIV+/HCV+, n=18, median (IQR)
[11] = Group III HIV+/HCV+ with cirrhosis, n=6, median (IQR)

Cc1c(O)cccc1C(=O)N[C@@H](CSc1ccccc1)[C@H](O)CN1C[C@H]2CCCC[C@H]2C[C@H]1C(=O)NC(C)(C)C [NFV, nelfinavir]
NFV AUC(0–12) fold higher relative to noncoinfected HIV+ control group ([1]; HIV+/HCV+ patients with cirrhosis): 2.5 fold | NFV AUC(0–12) fold higher relative to noncoinfected HIV+ control group ([1]; HIV+/HCV+ patients): 1.3 fold

O=C1Nc2ccc(Cl)cc2[C@@](C#CC2CC2)(C(F)(F)F)O1 [efavirenz]
Efavirenz plasma concentration ([2]; HCV-coinfected individuals without cirrhosis): 1.9 µg/mL | Efavirenz plasma concentration ([2]; patients with cirrhosis, P = 0.001): 3.4 µg/mL

Cc1cccc(C)c1OCC(=O)N[C@@H](Cc1ccccc1)[C@@H](O)C[C@H](Cc1ccccc1)NC(=O)[C@H](C(C)C)N1CCCNC1=O [lopinavir]
Total lopinavir Ctrough ([3]; Group I HIV+/HCV−, n=24): 7.4 (4.1–10.0) μg/mL | Total lopinavir Ctrough ([3]; Group II HIV+/HCV+, n=23): 6.4 (4.5–10.1) μg/mL | Total lopinavir tmax ([3]; Group II HIV+/HCV+, n=23): 4.0 (4.0–6.0) h | Total lopinavir Ctrough [3, 8]: 7.0 (5.7–7.6) μg/mL | Total lopinavir tmax [3, 8]: 4.0 (4.0–6.0) h | Increase in drug clearance (compensatory effect) ([3]; HIV/HCV-coinfected patients with cirrhosis versus HIV+/HCV− patients): ~ 29% | Unbound lopinavir AUCu(0–12) [4, 9]: 0.87 (0.77–1.21) μg*h/mL | Unbound lopinavir Cu,max [4, 9]: 0.12 (0.10–0.14) μg/mL | Unbound lopinavir Cu,trough [4, 9]: 0.05 (0.03–0.08) μg/mL | Unbound lopinavir AUCu(0–12) [4, 10]: 1.21 (0.73–1.43) μg*h/mL | Unbound lopinavir Cu,max [4, 10]: 0.13 (0.10–0.18) μg/mL | Unbound lopinavir Cu,trough [4, 10]: 0.07 (0.05–0.10) μg/mL | Unbound lopinavir AUCu(0–12) [4, 11]: 1.41 (1.14–1.85) μg*h/mL | Unbound lopinavir Cu,max [4, 11]: 0.16 (0.14–0.18) μg/mL | Unbound lopinavir Cu,trough [4, 11]: 0.08 (0.03–0.10) μg/mL | Percentage of unbound LPV [5]: 0.89%

CC(C)c1nc(CN(C)C(=O)N[C@H](C(=O)N[C@@H](Cc2ccccc2)C[C@H](O)[C@H](Cc2ccccc2)NC(=O)OCc2cncs2)C(C)C)cs1 [ritonavir]
Total ritonavir Ctrough ([6]; Group I HIV+/HCV−, n=14, median (IQR)): 0.57 (0.51–0.77) μg/mL | Total ritonavir Ctrough ([6]; Group II HIV+/HCV+, n=15, median (IQR)): 0.50 (0.23–0.73) μg/mL | Total ritonavir Ctrough ([6]; Group III HIV+/HCV+ with cirrhosis, n=4, median (IQR)): 0.70 (0.65–0.72) μg/mL

CCC[C@@]1(CCc2ccccc2)CC(O)=C([C@H](CC)c2cccc(NS(=O)(=O)c3ccc(C(F)(F)F)cn3)c2)C(=O)O1 [tipranavir]
Change in tipranavir concentrations [7]: significant increase
